The full list was thinned out, with hits kept by preference.
HUVEC inhibit – inhibitors of HUVEC proliferation, primary screen, cell-based, 384-well. AID 648, 2007. actives 1.1% (n = 86,000). viability, % at 10 µM (by protocol). CellTiter-Glo luminescence, 72 h; hits give low values;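 active = viability at or below 30%; inactive = viability above 30%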;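 also: 100% = median luminescence of DMSO-only cell control wells on each plate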
HCT116 PTEN-null – growth suppression of PTEN-null HCT116, primary screen, cell-based, CellTiter-Glo. viability, % at 10 µM. actives 1.2% (n = 140,000). HCT116 PTEN-null viability, 60 h; hits give low values;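 active = viability at or below a set limit, 4 SD under the median of all tested compounds, cut at about 3.7% in these data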;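 also: PTEN knockout HCT116 line with beta catenin targeted HCT116 as companion control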
H69AR inhibit – proliferation blockers of H69AR lung cancer cells, primary screen, cell-based, human, 86K library; H69AR lung tumor viability, ATP luminescence, 72 h; hits give low values; viability, % at 10 µM; actives 6% (n = 85,000); AID 598, 2007;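 active = viability at or below 40%; inactive = viability above 40%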;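 also: multidrug resistant small cell line overexpressing MRP-1 efflux transporter; 100% = mean luminescence of untreated control wells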
bCat KO growth – primary screen for growth suppressors in beta-catenin knockout HCT116 cells (colon tumor, human); actives 1.5% (n = 140,000); HCT116 beta-catenin knockout viability, CellTiter-Glo, 60 h; hits give low values; AID 818, 2007; viability, % at 10 µM;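 active = viability at or under a set limit, the compound median less 4 SD, cut at about 6% in these data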;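 also: 0% = Hyamine 1622 control at 20 µM and 100% = untreated cell control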
Fibroblast inh – antiproliferative effect on LL 47 fibroblasts – human, LL 47 cells, CellTiter-Glo luminescence, primary screen | actives 1.1% (n = 85,000) | viability, % at 10 µM | AID 719, 2007 | LL 47 human lung fibroblast viability, ATP luminescence; hits give low values;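 active = viability at or below 50% in the single dose screen; inactive = viability above 50%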;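 also: compound exposure lasted 72 h before the ATP readout; 100% = median luminescence of untreated cell-only wells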
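Assay system: human lung fibroblast line LL 47, low passage. Input: 1,150 fibroblasts seeded per well. Times: overnight cell rest, 72 h compound treatment at 37 °C. Evaluation: % viability of median cell-only signal. Technique: luminescent ATP detection, CellTiter-Glo. Control set: cell-only wells, no compound.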
* marks the source's active call; other numbers are inactive results; . = not tested or not shown.

SMILES | HUVEC inhibit | HCT116 PTEN-null | H69AR inhibit | bCat KO growth | Fibroblast inh
Cc1cc(C)nc(N2CCN(c3ncnc4c3cnn4Cc3ccc(Cl)cc3Cl)CC2)n1 | 63 | . | 32* | . | .
c1ccc(Cn2nnnc2C(c2cccnc2)N2CCN(c3ccccc3)CC2)cc1 (stereo not drawn) | 97 | 72 | 95 | 71 | 98
COC(=O)c1ccccc1NC(=O)CSc1nnc(CNS(=O)(=O)c2ccc(C)cc2)n1C | 101 | 91 | 95 | 92 | 107
COc1ccc(C)cc1N(C(=O)c1ccccc1F)c1nc2ccccc2s1 | . | 69 | . | 86 | .
CC(C(=O)N1CCc2ccccc21)N1CCc2ccccc2C1 (stereo not drawn) | . | 80 | . | 88 | .
CCC(C(=O)O/N=C(\N)c1ccc(C)cc1)c1ccccc1 (stereo not drawn) | 86 | 100 | 53 | 100 | 93
CC(C)c1ccc(OCC(=O)NCCO)cc1 | . | 100 | . | 97 | .
CCOC(=O)Cc1csc(NC(=O)C2CCCN(S(=O)(=O)c3cnc[nH]3)C2)n1 (stereo not drawn) | 102 | 98 | 95 | 110 | 102
O=C(NCC1CCCO1)C(=Cc1cccc([N+](=O)[O-])c1)C(=O)NCC1CCCO1 (stereo not drawn) | . | 4 | . | 5.2* | .
Cc1nn(C(=O)c2cccs2)c(C)c1CN1C(=O)c2ccccc2C1=O | 80 | 88 | 21* | 76 | 81
COc1nc(Nc2nc3ccccc3c(=O)[nH]2)nc2ccc(C)cc12 | 2.6* | . | 14* | . | 6.7*
COc1cc(OC)c(OC)cc1CN1CCN(Cc2cccn2C)CC1 | . | 100 | . | 85 | .
CCCCn1nc(C(=O)N[C@@H](CCSC)c2nc3ccccc3[nH]2)c2ccccc2c1=O | 76 | 42 | 36* | 46 | 97
O=C(O)CCC(=O)CCC(=O)c1ccc(Cl)cc1 | 101 | 86 | 74 | 86 | 115
COc1ccc(-c2coc3cc4oc(=O)cc(-c5ccccc5)c4cc23)cc1F | . | 2.1* | . | 2.6* | .
c1ccc(Cn2c(CNc3nc4ccccc4n3CCN3CCCCC3)nc3ccccc32)cc1 | 15* | 33 | 9.6* | 35 | 64
COCCn1c(-c2ccc(-c3ccccc3Cl)o2)nc2c1c(=O)[nH]c(=O)n2CC(C)C | 37 | 61 | 18* | 62 | 60
COc1ccc(S(=O)(=O)Nc2cc3c4c(oc3c3ccccc23)CC(C)(C)CC4=O)cc1 | 69 | 23 | 15* | 39 | 100
N#CC(=C1N=c2ccccc2=N1)c1c(O)[nH]c2ccccc12 | . | 84 | . | 87 | .
Cc1ccc(C(=O)/C=C\C(=O)c2ccc(C)cc2)cc1 | . | 1.8* | . | 1.7* | .
Cc1cc(=O)oc2cc(OC(=O)CCCCCN3C(=O)c4ccccc4C3=O)ccc12 | . | 92 | . | 92 | .
O=C(CCCOc1ccc(Cl)cc1Cl)N/N=C/c1ccccc1O | . | 9 | . | 4.6* | .
Clc1ccc(OCc2nc(-c3ccccn3)n[nH]2)cc1 | 58 | 38 | 2.2* | 52 | 82
COc1cccc(C(=O)N/N=C(/c2ccccc2)c2ccccn2)c1 | . | 1.9* | . | 5.0* | .
c1ccc(-c2cc(-c3nn4c(-c5ccco5)nnc4s3)c3ccccc3n2)cc1 | 64 | 96 | 27* | 94 | 51
SMILES | HUVEC inhibit | HCT116 PTEN-null | H69AR inhibit | bCat KO growth | Fibroblast inh
O=C(NC(c1ccccc1)C(Cl)(Cl)Cl)c1ccccc1 (stereo not drawn) | . | 71 | . | 78 | .
Cc1ccc2nc3sc(-c4nnc(-c5ccccc5[N+](=O)[O-])o4)c(N)c3cc2c1 | . | 92 | . | 99 | .
Cc1ccc(NC(=O)OCCN2CCN(Cc3ccccc3)CCC2=O)cc1 | . | 74 | . | 78 | .
COc1ccc(OC)c(NC(=O)C2COc3ccccc3O2)c1 (stereo not drawn) | 87 | 95 | 69 | 96 | 102
Cc1ccc(C)c(CSc2nnc(CCN)o2)c1 | 55 | 87 | 31* | 76 | 71
Cc1cc(C(=O)NCCCN2CCN(c3cc(Cl)ccc3C)CC2)n(-c2ccccc2)n1 | 69 | 38 | 31* | 34 | 80
O=C(c1ccco1)n1nc(-c2ccc(Cl)cc2)nc1NCc1ccco1 | 41 | 79 | 36* | 67 | 82
CC(C)(C)NC(=O)CN(C(=O)Cn1nnc(-c2ccc(Cl)cc2)n1)C1CCN(Cc2ccccc2)CC1 | 30 | 28 | 46 | 1.6* | 91
COc1cccc(C(=O)N/N=C(/CCC(=O)O)c2ccccc2)c1 | . | 103 | . | 107 | .
CC(C)CCn1c(SCC(N)=O)nc2c1c(=O)n(C)c(=O)n2C | 100 | 93 | 39* | 92 | 93
Cc1c(/C=C/C(=O)c2ccc(Cl)s2)cnn1C | 100 | 52 | 61 | 59 | 97
COc1cc(/C=N/NC(=O)CNc2n[nH]c(=O)[nH]c2=O)ccc1O | . | 96 | . | 92 | .
Cc1nc2ccccn2c1C(=O)N=Nc1c(O)n(CCC(C)C)c2ccccc12 | . | 17 | . | 24 | .
CC(=O)c1cccc(NC(=O)Cc2coc3cc4c(cc23)CCC4)c1 | . | 81 | . | 86 | .
COc1ccc(-c2ncncc2-c2csc(C)n2)c(O)c1OC | 102 | 97 | 92 | 98 | 98
Cn1c(=O)c(C(=O)Nc2ccccn2)c(O)c2ccccc21 | 103 | 12 | 19* | 15 | 55
COc1ccccc1CNC(=O)C1CCN(Cc2nc(-c3cccc(Cl)c3)oc2C)CC1 | 56 | 24 | 40* | 22 | 89
Cc1nc([N+](=O)[O-])c(Br)n1CC(=O)c1ccccc1 | 77 | 33 | 35* | 47 | 87
CCCc1ccc(Oc2c(-c3ccc(O)c(C)c3O)n[nH]c2C)cc1 | 24* | 84 | 21* | 87 | 96
O=C(C1=C(c2ccccc2)C(=O)c2ccccc2C1=O)c1ccccc1 | . | 1.5* | . | 1.5* | .
COC(=O)COc1ccc(S(=O)(=O)NCCC2=CCCCC2)cc1Cl | 10* | 92 | 99 | 103 | 74
O=C(Cc1c2ccccc2nc2ccccc12)c1ccccc1 | . | 73 | . | 82 | .
CC(C)(C)c1ccc(S(=O)(=O)N2CCC(c3nc4ccc(Cl)cc4[nH]3)CC2)cc1 | 67 | 47 | 35* | 67 | 85
Nc1c2c(nc3ccc(Br)cc13)N(c1ccccc1)CC2 | 78 | 63 | 32* | 76 | 94
Cc1cccc(C)c1NC(=O)c1cn(-c2ccccc2)nc1-c1ccccc1 | . | 95 | . | 89 | .
CC(=O)c1ccc(N2CCN(C(=O)COc3ccccc3F)CC2)c(F)c1 | 105 | 86 | 98 | 84 | 96
COc1ccc(C(=O)NCc2nnc(SCC(=O)Nc3nc4ccc(C)cc4s3)o2)cc1OC | . | 94 | . | 94 | .
Cc1ccc(OCc2n[nH]c(=S)n2C2CCCCC2)cc1 | 94 | 87 | 37* | 89 | 100

Compound activity deposited in PubChem BioAssay by SRMLSC.
